Assay results taken from PMC8302237 (CPT: Pharmacometrics & Systems Pharmacology, 2021).

Experiments:
[1] = assay type: in vivo, human; conditions: for dose proportionality of PK: p.o. tablet dosing
Procedure, shortened: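 Plasma parent, M5 and M6 concentration-time data came from clinical studies. In healthy volunteers, dosing was i.v., 150–600 mg single-dose tablet p.o., or 300–750 mg multiple-dose tablet. In HCV patients, dosing was 50–300 mg single-dose or 50–400 mg multiple-dose capsule, or 300–450 mg multiple-dose tablet; 450 mg once daily gave Day 7 profiles with washout. Itraconazole DDI: healthy volunteers; HCV patients received 300 mg multiple-dose tablet plus 200 mg multiple-dose itraconazole.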

Minimal PBPK model = assay type: in vivo, human

Question: Which results are given for C[C@@]1(Cl)[C@H](O)[C@@H](CO)O[C@H]1n1ccc(=O)[nH]c1=O [M6]?
Answer: effect of itraconazole coadministration on early metabolite profile ([1]; itraconazole DDI, plasma): first M6 peak was almost absent; dose proportionality of PK [1]: not dose proportional

Question: With CC(C)OC(=O)[C@@H](C)N[P@@](=O)(OC[C@H]1O[C@@H](n2ccc(=O)[nH]c2=O)[C@](C)(Cl)[C@@H]1O)Oc1ccccc1 [uprifosbuvir] as the compound, how does the “effect of itraconazole coadministration on uprifosbuvir exposure” value ([1]; itraconazole DDI study, plasma) read?
Answer: large increase in uprifosbuvir exposure

Question: And the “effect of itraconazole coadministration on uprifosbuvir tmax” value ([1]; itraconazole DDI study, plasma)?
Answer: delayed time to reach maximum uprifosbuvir plasma concentration

Question: What about the “dose proportionality of PK” value [1] of the same compound?
Answer: dose proportional

Question: What about the “share of unabsorbed uprifosbuvir dose metabolized into M5” value (Minimal PBPK model; gut) of the same compound?
Answer: 11%

Question: What about the “share of unabsorbed uprifosbuvir dose metabolized into M6” value (Minimal PBPK model; gut) of the same compound?
Answer: 52%

Question: What about the “share of unabsorbed uprifosbuvir dose metabolized into pseudo-M4” value (Minimal PBPK model; gut) of the same compound?
Answer: 37%

Question: And the “unabsorbed fraction of uprifosbuvir dose (metabolized in gut)” value (Minimal PBPK model; p.o., based on the model)?
Answer: 86%

Question: What about the “uprifosbuvir dose estimated to reach the liver unchanged” value (Minimal PBPK model; p.o., based on the model) of the same compound?
Answer: about 14%
